Reference: ChEMBL document CHEMBL3862011, “Neuroprotective effects of benzyloxy substituted small molecule monoamine oxidase B inhibitors in Parkinson's disease” (Bioorg Med Chem, 2016)

Experiments:
[1] = Cytotoxicity against rat PC12 cells assessed as cell survival at 100 uM after 24 hrs by MTT assay relative to control; assay type: toxicity, PC-12; details: read-out: Survival
[2] = Neuroprotective activity against 6-OHDA-induced toxicity in rat PC12 cells assessed as cell survival at 20 uM preincubated for 24 hrs followed by 6-OHDA addition measured after 24 hrs by MTT assay relative to control; assay type: functional; details: PC-12, read-out: Survival
Summary of the method: (§1)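 PC12 cells seeded 5×10^3/well, after 24 h given compound at 20 μM for 24 h at 37 °C, then exposed to 6-OHDA (40 μM) or rotenone (1 μM) for 24 h. […] Mean ± SEM of three independent experiments.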

[3] = Neuroprotective activity against rotenone-induced toxicity in rat PC12 cells assessed as cell survival at 20 uM preincubated for 24 hrs followed by rotenone addition measured after 24 hrs by MTT assay relative to control; assay type: functional; details: PC-12, read-out: Survival; summary of the method: as §1
[4] = test system: PC-12; test: Neuroprotective activity against 6-OHDA-induced toxicity in rat PC12 cells assessed as increase in cell survival preincubated for 24 hrs followed by 6-OHDA addition measured after 24 hrs by MTT assay; assay type: functional, cell-based
Summary of the method: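 PC12 cells in RPMI-1640 with 10% FBS were seeded at 5×10^3 cells/well. After 24 h, compounds at 20 μM were added for 24 h at 37 °C, followed by 6-OHDA (40 μM) or rotenone (1 μM) for 24 h. Viability by MTT (570 nm, reference 630 nm), expressed as percent of untreated control. […] Mean ± SEM.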

[5] = test system: PC-12; test: Neuroprotective activity against 6-OHDA-induced apoptosis in rat PC12 cells assessed as early apoptotic cells at 5 uM after 24 hrs by 7-AAD/annexin V APC staining-based flow cytometric method (reference value: 42.1%); assay type: functional
[6] = test system: PC-12; test: Neuroprotective activity against 6-OHDA-induced apoptosis in rat PC12 cells assessed as late apoptotic cells at 5 uM after 24 hrs by 7-AAD/annexin V APC staining-based flow cytometric method (reference value: 4.4%); assay type: functional
[7] = test system: PC-12; test: Neuroprotective activity against 6-OHDA-induced apoptosis in rat PC12 cells assessed as necrotic cells at 5 uM after 24 hrs by 7-AAD/annexin V APC staining-based flow cytometric method (reference value: 0.6%); assay type: functional
[8] = test system: PC-12; test: Neuroprotective activity against 6-OHDA-induced apoptosis in rat PC12 cells assessed as viable cells at 5 uM after 24 hrs by 7-AAD/annexin V APC staining-based flow cytometric method (reference value: […]); assay type: functional; details: PC-12, 24 h, read-out: Activity
[9] = test system: PC-12; test: Neuroprotective activity against 6-OHDA-induced apoptosis in rat PC12 cells assessed as early apoptotic cells at 10 uM after 24 hrs by 7-AAD/annexin V APC staining-based flow cytometric method (reference value: 42.1%); assay type: functional
[10] = test system: PC-12; test: Neuroprotective activity against 6-OHDA-induced apoptosis in rat PC12 cells assessed as necrotic cells at 10 uM after 24 hrs by 7-AAD/annexin V APC staining-based flow cytometric method (reference value: 0.6%); assay type: functional
[11] = test system: PC-12; test: Neuroprotective activity against 6-OHDA-induced apoptosis in rat PC12 cells assessed as viable cells at 10 uM after 24 hrs by 7-AAD/annexin V APC staining-based flow cytometric method (reference value: […]); assay type: functional; details: PC-12, 24 h, read-out: Activity
[12] = test system: PC-12; test: Neuroprotective activity against 6-OHDA-induced apoptosis in rat PC12 cells assessed as early apoptotic cells at 20 uM after 24 hrs by 7-AAD/annexin V APC staining-based flow cytometric method (reference value: 42.1%); assay type: functional
[13] = test system: PC-12; test: Neuroprotective activity against 6-OHDA-induced apoptosis in rat PC12 cells assessed as late apoptotic cells at 20 uM after 24 hrs by 7-AAD/annexin V APC staining-based flow cytometric method (reference value: 4.4%); assay type: functional
[14] = test system: PC-12; test: Neuroprotective activity against 6-OHDA-induced apoptosis in rat PC12 cells assessed as viable cells at 20 uM after 24 hrs by 7-AAD/annexin V APC staining-based flow cytometric method (reference value: […]); assay type: functional; details: PC-12, 24 h, read-out: Activity
[15] = test system: PC-12; test: Neuroprotective activity against rotenone-induced apoptosis in rat PC12 cells assessed as early apoptotic cells at 5 uM after 24 hrs by 7-AAD/annexin V APC staining-based flow cytometric method (reference value: 2.2%); assay type: functional
[16] = test system: PC-12; test: Neuroprotective activity against rotenone-induced apoptosis in rat PC12 cells assessed as late apoptotic cells at 5 uM after 24 hrs by 7-AAD/annexin V APC staining-based flow cytometric method (reference value: 9.9%); assay type: functional
[17] = test system: PC-12; test: Neuroprotective activity against rotenone-induced apoptosis in rat PC12 cells assessed as necrotic cells at 5 uM after 24 hrs by 7-AAD/annexin V APC staining-based flow cytometric method (reference value: 48.6%); assay type: functional
[18] = test system: PC-12; test: Neuroprotective activity against rotenone-induced apoptosis in rat PC12 cells assessed as viable cells at 5 uM after 24 hrs by 7-AAD/annexin V APC staining-based flow cytometric method (reference value: 39.3%); assay type: functional; details: PC-12, 24 h, read-out: Activity
[19] = test system: PC-12; test: Neuroprotective activity against rotenone-induced apoptosis in rat PC12 cells assessed as late apoptotic cells at 10 uM after 24 hrs by 7-AAD/annexin V APC staining-based flow cytometric method (reference value: 9.9%); assay type: functional
[20] = test system: PC-12; test: Neuroprotective activity against rotenone-induced apoptosis in rat PC12 cells assessed as early apoptotic cells at 20 uM after 24 hrs by 7-AAD/annexin V APC staining-based flow cytometric method (reference value: 2.2%); assay type: functional
[21] = test system: PC-12; test: Neuroprotective activity against rotenone-induced apoptosis in rat PC12 cells assessed as necrotic cells at 20 uM after 24 hrs by 7-AAD/annexin V APC staining-based flow cytometric method (reference value: 48.6%); assay type: functional
[22] = test system: PC-12; test: Neuroprotective activity against rotenone-induced apoptosis in rat PC12 cells assessed as late apoptotic cells at 40 uM after 24 hrs by 7-AAD/annexin V APC staining-based flow cytometric method (reference value: 9.9%); assay type: functional
[23] = test system: PC-12; test: Neuroprotective activity against rotenone-induced apoptosis in rat PC12 cells assessed as necrotic cells at 40 uM after 24 hrs by 7-AAD/annexin V APC staining-based flow cytometric method (reference value: 48.6%); assay type: functional
[24] = test system: PC-12; test: Neuroprotective activity against rotenone-induced apoptosis in rat PC12 cells assessed as viable cells at 40 uM after 24 hrs by 7-AAD/annexin V APC staining-based flow cytometric method (reference value: 39.3%); assay type: functional; details: PC-12, 24 h, read-out: Activity
[25] = test system: Mus musculus; test: Acute toxicity in Kunming mouse assessed as abnormal changes in water consumption at 2000 mg/kg measured for 14 days; assay type: organism-based; details: in vivo, 336 h
Summary of the method: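 Kunming mice (20 ± 2 g), 10 per group, vehicle control group; fasted overnight, single oral dose in 0.5% CMC-Na suspension. Observed continuously for 4 h, intermittently to 24 h, then occasionally to day 14 for behaviour, mortality, food and water intake and body weight; sacrificed under ether on day 14.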

O=C1CCOc2cc(OCc3ccc(F)cc3)ccc21
viability at 24 h, 100 µM [1]: 93.1% | viability at 20 µM [2]: 134% | viability at 20 µM [3]: 126% | Activity [4]: Dose-dependent effect | Activity [5]: 25.1% | Activity [6]: 1.8% | Activity [7]: 3.8% | viability at 5 µM [8]: 69.3% | Activity [9]: 22% | Activity [10]: 4% | viability at 10 µM [11]: 70.7% | Activity [12]: 10.8% | Activity [13]: 0.3% | viability at 20 µM [14]: 87.8% | Activity [15]: 3.3% | Activity [16]: 9.3% | Activity [17]: 33.2% | viability at 5 µM [18]: 54.2% | Activity [19]: 16.1% | Activity [20]: 2.5% | Activity [21]: 30.2% | Activity [22]: 9.2% | Activity [23]: 25.8% | viability at 40 µM [24]: 62.1% | Activity [25]: Non-Toxic
